Measured values as given in ChEMBL document CHEMBL3407339, “A novel series of thiazolyl-pyrazoline derivatives: synthesis and evaluation of antifungal activity, cytotoxicity and genotoxicity” (Eur J Med Chem, 2015).
≈ marks a conversion by molar mass, not a printed value.

Tests used:
[1] = test system: Nakaseomyces glabratus; assay: Antifungal activity against Candida glabrata clinical isolate after 48 hrs by broth microdilution assay; format: functional
In short: (§1)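 Broth microdilution of DMSO stocks serially diluted in sterile water (4 to 0.0039 mg/mL). Yeasts grown on SDA at 37 °C for 24 h, suspended in double-strength PDB at 10⁵ spores/mL. Incubated at 37 °C for 48 h, then sprayed with 0.5% aqueous TTC. MIC = lowest concentration inhibiting visible growth. Ketoconazole reference.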

[2] = test system: Candida albicans; assay: Antifungal activity against Candida albicans ATCC 90028 after 48 hrs by broth microdilution assay; format: functional; conditions: ATCC 90028, 48 h; in short: as §1
[3] = test system: Candida tropicalis; assay: Antifungal activity against Candida tropicalis NRLL Y 12968 after 48 hrs by broth microdilution assay; format: functional; conditions: NRLL Y 12968, 48 h; in short: as §1
[4] = test system: Pichia kudriavzevii; assay: Antifungal activity against Candida krusei NRLL Y 7179 after 48 hrs by broth microdilution assay; format: functional; conditions: NRLL Y 7179, 48 h; in short: as §1
[5] = test system: [Candida] zeylanoides; assay: Antifungal activity against Candida zeylanoides NRLL Y 1774 after 48 hrs by broth microdilution assay; format: functional; conditions: Dujonia zeylanoides, NRLL Y 1774, 48 h; in short: as §1
[6] = test system: Candida parapsilosis; assay: Antifungal activity against Candida parapsilosis NRLL Y 12696 after 48 hrs by broth microdilution assay; format: functional; conditions: Lodderomyces parapsilosis, NRLL Y 12696, 48 h; in short: as §1
[7] = test system: Aspergillus flavus; assay: Antifungal activity against Aspergillus flavus NRRL 980 after 72 hrs by broth microdilution assay; format: functional; conditions: NRRL 980, 72 h
In short: (§2)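 Compounds dissolved in DMSO, diluted in sterile distilled water from 4 to 0.0039 mg/mL. Molds grown on PDA at 25 °C for 5 days, suspended in double-strength PDB at 10⁵ spores/mL. Incubated at 25 °C for 72 h; mycelial growth read under stereo microscope. MIC = lowest concentration inhibiting visible growth. Ketoconazole reference.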

[8] = test system: Aspergillus niger; assay: Antifungal activity against Aspergillus niger ATCC 1094 after 72 hrs by broth microdilution assay; format: functional; conditions: ATCC 1094, 72 h; in short: as §2
[9] = test system: Aspergillus parasiticus; assay: Antifungal activity against Aspergillus parasiticus NRRL 465 after 72 hrs by broth microdilution assay; format: functional; conditions: NRRL 465, 72 h; in short: as §2
[10] = test system: Fusarium solani; assay: Antifungal activity against Fusarium solani NRRL 13414 after 72 hrs by broth microdilution assay; format: functional; conditions: NRRL 13414, 72 h; in short: as §2
[11] = test system: Salmonella typhimurium; assay: Mutagenicity in Salmonella typhimurium TA98 at 0.156 mg/ml after 48 hrs by AMES MPF assay in presence of Sprague-Dawley rat liver microsomal S9 fraction relative to baseline; format: toxicity, organism-based; conditions: salmonella enterica subsp. enterica serovar typhimurium
In short: (§3)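 Ames MPF fluctuation test with TA98/TA100. Overnight cultures (37 °C, 14–16 h) mixed with exposure medium; ±Aroclor-1254-induced rat liver S9 (final 4.5% v/v). Compounds in DMSO, 0.156–5 mg/mL. 90 min exposure at 37 °C, then indicator medium; 48 wells per concentration, 48 h at 37 °C, in triplicate. Yellow wells counted; fold induction over baseline (mean + 1 SD of zero-dose control).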

[12] = test system: Salmonella typhimurium; assay: Mutagenicity in Salmonella typhimurium TA98 at 0.3125 mg/ml after 48 hrs by AMES MPF assay in presence of Sprague-Dawley rat liver microsomal S9 fraction relative to baseline; format: toxicity, organism-based; conditions: salmonella enterica subsp. enterica serovar typhimurium; in short: as §3
[13] = test system: Salmonella typhimurium; assay: Mutagenicity in Salmonella typhimurium TA98 at 0.625 mg/ml after 48 hrs by AMES MPF assay in presence of Sprague-Dawley rat liver microsomal S9 fraction relative to baseline; format: toxicity, organism-based; conditions: salmonella enterica subsp. enterica serovar typhimurium; in short: as §3
[14] = test system: Salmonella typhimurium; assay: Mutagenicity in Salmonella typhimurium TA98 at 1.25 mg/ml after 48 hrs by AMES MPF assay in presence of Sprague-Dawley rat liver microsomal S9 fraction relative to baseline; format: toxicity, organism-based; conditions: salmonella enterica subsp. enterica serovar typhimurium; in short: as §3
[15] = test system: Salmonella typhimurium; assay: Mutagenicity in Salmonella typhimurium TA98 at 2.5 mg/ml after 48 hrs by AMES MPF assay in presence of Sprague-Dawley rat liver microsomal S9 fraction relative to baseline; format: toxicity, organism-based; conditions: salmonella enterica subsp. enterica serovar typhimurium; in short: as §3
[16] = test system: Salmonella typhimurium; assay: Mutagenicity in Salmonella typhimurium TA98 at 5 mg/ml after 48 hrs by AMES MPF assay in presence of Sprague-Dawley rat liver microsomal S9 fraction relative to baseline; format: toxicity, organism-based; conditions: salmonella enterica subsp. enterica serovar typhimurium; in short: as §3
[17] = test system: Salmonella typhimurium; assay: Mutagenicity in Salmonella typhimurium TA98 at 0.156 mg/ml after 48 hrs by AMES MPF assay in absence of Sprague-Dawley rat liver microsomal S9 fraction relative to baseline; format: toxicity, organism-based; conditions: salmonella enterica subsp. enterica serovar typhimurium; in short: as §3
[18] = test system: Salmonella typhimurium; assay: Mutagenicity in Salmonella typhimurium TA98 at 0.3125 mg/ml after 48 hrs by AMES MPF assay in absence of Sprague-Dawley rat liver microsomal S9 fraction relative to baseline; format: toxicity, organism-based; conditions: salmonella enterica subsp. enterica serovar typhimurium; in short: as §3
[19] = test system: Salmonella typhimurium; assay: Mutagenicity in Salmonella typhimurium TA98 at 0.625 mg/ml after 48 hrs by AMES MPF assay in absence of Sprague-Dawley rat liver microsomal S9 fraction relative to baseline; format: toxicity, organism-based; conditions: salmonella enterica subsp. enterica serovar typhimurium; in short: as §3
[20] = test system: Salmonella typhimurium; assay: Mutagenicity in Salmonella typhimurium TA98 at 1.25 mg/ml after 48 hrs by AMES MPF assay in absence of Sprague-Dawley rat liver microsomal S9 fraction relative to baseline; format: toxicity, organism-based; conditions: salmonella enterica subsp. enterica serovar typhimurium; in short: as §3
[21] = test system: Salmonella typhimurium; assay: Mutagenicity in Salmonella typhimurium TA98 at 2.5 mg/ml after 48 hrs by AMES MPF assay in absence of Sprague-Dawley rat liver microsomal S9 fraction relative to baseline; format: toxicity, organism-based; conditions: salmonella enterica subsp. enterica serovar typhimurium; in short: as §3
[22] = test system: Salmonella typhimurium; assay: Mutagenicity in Salmonella typhimurium TA98 at 5 mg/ml after 48 hrs by AMES MPF assay in absence of Sprague-Dawley rat liver microsomal S9 fraction relative to baseline; format: toxicity, organism-based; conditions: salmonella enterica subsp. enterica serovar typhimurium; in short: as §3
[23] = test system: Salmonella typhimurium; assay: Mutagenicity in Salmonella typhimurium TA100 at 0.156 mg/ml after 48 hrs by AMES MPF assay in presence of Sprague-Dawley rat liver microsomal S9 fraction relative to baseline; format: toxicity, organism-based; conditions: salmonella enterica subsp. enterica serovar typhimurium; in short: as §3
[24] = test system: Salmonella typhimurium; assay: Mutagenicity in Salmonella typhimurium TA100 at 0.3125 mg/ml after 48 hrs by AMES MPF assay in presence of Sprague-Dawley rat liver microsomal S9 fraction relative to baseline; format: toxicity, organism-based; conditions: salmonella enterica subsp. enterica serovar typhimurium; in short: as §3
[25] = test system: Salmonella typhimurium; assay: Mutagenicity in Salmonella typhimurium TA100 at 0.625 mg/ml after 48 hrs by AMES MPF assay in presence of Sprague-Dawley rat liver microsomal S9 fraction relative to baseline; format: toxicity, organism-based; conditions: salmonella enterica subsp. enterica serovar typhimurium; in short: as §3
[26] = test system: Salmonella typhimurium; assay: Mutagenicity in Salmonella typhimurium TA100 at 1.25 mg/ml after 48 hrs by AMES MPF assay in presence of Sprague-Dawley rat liver microsomal S9 fraction relative to baseline; format: toxicity, organism-based; conditions: salmonella enterica subsp. enterica serovar typhimurium; in short: as §3
[27] = test system: Salmonella typhimurium; assay: Mutagenicity in Salmonella typhimurium TA100 at 2.5 mg/ml after 48 hrs by AMES MPF assay in presence of Sprague-Dawley rat liver microsomal S9 fraction relative to baseline; format: toxicity, organism-based; conditions: salmonella enterica subsp. enterica serovar typhimurium; in short: as §3
[28] = test system: Salmonella typhimurium; assay: Mutagenicity in Salmonella typhimurium TA100 at 5 mg/ml after 48 hrs by AMES MPF assay in presence of Sprague-Dawley rat liver microsomal S9 fraction relative to baseline; format: toxicity, organism-based; conditions: salmonella enterica subsp. enterica serovar typhimurium; in short: as §3
[29] = test system: Salmonella typhimurium; assay: Mutagenicity in Salmonella typhimurium TA100 at 0.156 mg/ml after 48 hrs by AMES MPF assay in absence of Sprague-Dawley rat liver microsomal S9 fraction relative to baseline; format: toxicity, organism-based; conditions: salmonella enterica subsp. enterica serovar typhimurium; in short: as §3
[30] = test system: Salmonella typhimurium; assay: Mutagenicity in Salmonella typhimurium TA100 at 0.3125 mg/ml after 48 hrs by AMES MPF assay in absence of Sprague-Dawley rat liver microsomal S9 fraction relative to baseline; format: toxicity, organism-based; conditions: salmonella enterica subsp. enterica serovar typhimurium; in short: as §3
[31] = test system: Salmonella typhimurium; assay: Mutagenicity in Salmonella typhimurium TA100 at 0.625 mg/ml after 48 hrs by AMES MPF assay in absence of Sprague-Dawley rat liver microsomal S9 fraction relative to baseline; format: toxicity, organism-based; conditions: salmonella enterica subsp. enterica serovar typhimurium; in short: as §3
[32] = test system: Salmonella typhimurium; assay: Mutagenicity in Salmonella typhimurium TA100 at 1.25 mg/ml after 48 hrs by AMES MPF assay in absence of Sprague-Dawley rat liver microsomal S9 fraction relative to baseline; format: toxicity, organism-based; conditions: salmonella enterica subsp. enterica serovar typhimurium; in short: as §3
[33] = test system: Salmonella typhimurium; assay: Mutagenicity in Salmonella typhimurium TA100 at 2.5 mg/ml after 48 hrs by AMES MPF assay in absence of Sprague-Dawley rat liver microsomal S9 fraction relative to baseline; format: toxicity, organism-based; conditions: salmonella enterica subsp. enterica serovar typhimurium; in short: as §3
[34] = test system: Salmonella typhimurium; assay: Mutagenicity in Salmonella typhimurium TA100 at 5 mg/ml after 48 hrs by AMES MPF assay in absence of Sprague-Dawley rat liver microsomal S9 fraction relative to baseline; format: toxicity, organism-based; conditions: salmonella enterica subsp. enterica serovar typhimurium; in short: as §3
[35] = test system: A549; assay: Antiproliferative activity against human A549 cells after 24 hrs by XTT assay; format: functional, cell-based; conditions: A549, 24 h
In short: (§4)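 A549 cells in RPMI and NIH/3T3 cells in DMEM, each with fetal calf serum, antibiotics and 7.5% NaHCO₃, at 37 °C, 5% CO₂. Seeded at 20,000 cells/well, 24 h, then compounds added in medium at 500–3.9 doses (final DMSO <0.1%) for 24 h. XTT read after 3 h at 480 nm (ref 680 nm). IC₅₀ by non-linear regression; triplicates; cisplatin control.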

[36] = Cytotoxicity against mouse NIH/3T3 cells after 24 hrs by XTT assay; format: cell-based; conditions: NIH3T3, 24 h; in short: as §4

MIC [1]: 125 µg/mL (≈ 281 µM)
MIC [2]: 250 µg/mL (≈ 562 µM)
MIC [3]: 250 µg/mL (≈ 562 µM)
MIC [4]: 250 µg/mL (≈ 562 µM)
MIC [5]: 250 µg/mL (≈ 562 µM)
MIC [6]: 250 µg/mL (≈ 562 µM)
MIC [7]: 125 µg/mL (≈ 281 µM)
MIC [8]: 250 µg/mL (≈ 562 µM)
MIC [9]: 250 µg/mL (≈ 562 µM)
MIC [10]: 250 µg/mL (≈ 562 µM)
IC50 [35]: 322 µg/mL (≈ 724 µM)
Structure (SMILES): Cc1ccc(C2=NN(c3nc(-c4ccc(C#N)cc4)cs3)C(c3ccc(F)cc3)C2)s1 (stereo unspecified)
fold change (FC) [11]: 0.27
fold change (FC) [12]: 0.18
fold change (FC) [13]: 1.07
fold change (FC) [14]: 0.44
fold change (FC) [15]: 0.89
fold change (FC) [16]: 1.16
fold change (FC) [17]: 1.78
fold change (FC) [18]: 1.56
fold change (FC) [19]: 1.11
fold change (FC) [20]: 1.11
fold change (FC) [21]: 1.56
fold change (FC) [22]: 1.33
fold change (FC) [23]: 1.01
fold change (FC) [24]: 0.94
fold change (FC) [25]: 0.86
fold change (FC) [26]: 0.7
fold change (FC) [27]: 0.55
fold change (FC) [28]: 1.01
fold change (FC) [29]: 0.8
fold change (FC) [30]: 0.74
fold change (FC) [31]: 0.74
fold change (FC) [32]: 0.31
fold change (FC) [33]: 0.31
fold change (FC) [34]: 0.8
IC50 [36]: 250 µg/mL (≈ 562 µM)
